Here are results for 30 compounds from PubChem BioAssay.

Test [1] in a line: nonspecific flux increase, KCNQ1-free cells – parental CHO cells, counter-screen for KCNQ1 potentiator project (AID 493006).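 On activation: fluorescence ratio of max minus min over baseline after K+ and Tl+ depolarization.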 Particulars: parental CHO-K1 cells, FluxOR thallium flux, at 10 µM; active compounds read high. Put shortly:
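Material: untransfected host CHO-K1 cells with FluxOR thallium dye. Timing: overnight 37 °C plating, 90 min RT dye, 20 min compound. Detection: kinetic FluxOR fluorescence, 10 s baseline, 110 s after stimulus. Read-out basis: max-minus-min fluorescence over baseline, percent of buffer-to-R-L3 span. Replicates: duplicate wells per compound, percent values averaged.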
Background: The purpose of a counterscreen is to sort out artefacts and off-target activity.

Test [2] addresses Potassium voltage-gated channel subfamily KQT member 1 (Homo sapiens) (UniProt P51787). The test can be described thus: enhancement of KCNQ1 channel thallium flux – FluxOR thallium flux, CHO cells, duplicates, confirmation (AID 493007;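 active means potentiation averaged over duplicate wells exceeding buffer-only control mean by more than 3 SD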;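 on outcome: cells depolarized by a potassium plus thallium sulfate stimulus after compound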). Particulars: KCNQ1 cell line, FluxOR thallium flux fluorescence, at 10 µM; active compounds read high, % of reference activator effect, buffer zero. Put shortly:
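Test system – KCNQ1-expressing CHO cell line · Incubation – FluxOR dye loading 90 min, compound exposure 20 min, room temperature · Detection – FluxOR Tl+ flux fluorescence, 10 s baseline plus 110 s recording · Controls – buffer-only wells as 0% and R-L3 activator as 100%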

Test [3] deals with Potassium voltage-gated channel subfamily KQT member 2 (Rattus norvegicus) (UniProt O88943). The test can be described thus: KCNQ2 thallium flux enhancement – KCNQ2-CHO-K1 cells, selectivity assay for KCNQ1 potentiator project (AID 493009;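 active means mean duplicate potentiation above the buffer control mean plus 5 SD of buffer wells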;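 further: assay conditions were tuned for KCNQ1 rather than KCNQ2 modulators; signal is max minus min fluorescence divided by baseline after thallium stimulus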). As to conditions: FluxOR thallium flux fluorescence, at 10 µM; active compounds read high, scaled: buffer 0, activator control 100.
Potassium voltage-gated channel subfamily KQT member 2 (Rattus norvegicus), sequence (O88943 whole entry, looked up): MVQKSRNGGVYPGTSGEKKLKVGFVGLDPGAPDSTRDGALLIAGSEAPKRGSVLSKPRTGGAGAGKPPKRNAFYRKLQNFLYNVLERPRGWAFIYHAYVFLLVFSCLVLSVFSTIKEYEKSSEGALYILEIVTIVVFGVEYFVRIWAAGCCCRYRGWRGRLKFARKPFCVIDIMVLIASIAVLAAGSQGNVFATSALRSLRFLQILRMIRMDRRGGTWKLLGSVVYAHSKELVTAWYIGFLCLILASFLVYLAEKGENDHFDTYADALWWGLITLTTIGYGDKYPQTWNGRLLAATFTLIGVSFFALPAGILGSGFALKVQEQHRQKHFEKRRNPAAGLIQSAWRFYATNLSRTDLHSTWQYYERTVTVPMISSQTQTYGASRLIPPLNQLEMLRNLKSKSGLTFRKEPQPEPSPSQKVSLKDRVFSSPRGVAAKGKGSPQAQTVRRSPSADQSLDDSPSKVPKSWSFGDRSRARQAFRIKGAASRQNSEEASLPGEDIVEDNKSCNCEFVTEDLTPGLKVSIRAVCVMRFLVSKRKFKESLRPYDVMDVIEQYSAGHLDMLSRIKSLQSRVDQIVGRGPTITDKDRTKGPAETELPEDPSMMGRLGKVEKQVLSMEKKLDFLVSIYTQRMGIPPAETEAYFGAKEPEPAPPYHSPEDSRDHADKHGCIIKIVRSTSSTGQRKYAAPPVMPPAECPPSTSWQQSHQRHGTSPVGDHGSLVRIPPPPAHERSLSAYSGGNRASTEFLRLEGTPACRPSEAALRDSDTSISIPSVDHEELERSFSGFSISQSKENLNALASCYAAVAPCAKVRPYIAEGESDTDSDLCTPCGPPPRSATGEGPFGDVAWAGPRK
The target of test [4] is Potassium voltage-gated channel subfamily KQT member 1 (Homo sapiens) (UniProt P51787). The test can be described thus: KCNQ1 activators by electrophysiology – IonWorks patch clamp, KCNQ1-CHO cells, orthogonal assay for KCNQ1 potentiator project, confirmation (AID 493184;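 active means current rise at least 3 SD above the untreated control mean in each of two repeat wells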;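 on current potentiation: percent change of the same well's current before compound addition so 0% = no change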). Particulars: automated patch clamp current, at 10 µM; active compounds read high. Put shortly:
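Read-out: Percent current increase versus pre-compound level | Assay system: CHO cells carrying KCNQ1 | Measured by: Automated perforated-patch electrophysiology | Medium: External bath solution at pH 7.4 | Dosing: One dose, 10 µM final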
(In general: Patch clamp records ionic current or voltage across a cell membrane.)

Calls of active or inactive are those of the source.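 How the source made its calls, unless noted: active means duplicate-averaged activation above buffer control mean plus 5 SD of those controls; inactive means the rest.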

Potassium voltage-gated channel subfamily KQT member 1 (Homo sapiens), sequence (P51787 whole entry, looked up): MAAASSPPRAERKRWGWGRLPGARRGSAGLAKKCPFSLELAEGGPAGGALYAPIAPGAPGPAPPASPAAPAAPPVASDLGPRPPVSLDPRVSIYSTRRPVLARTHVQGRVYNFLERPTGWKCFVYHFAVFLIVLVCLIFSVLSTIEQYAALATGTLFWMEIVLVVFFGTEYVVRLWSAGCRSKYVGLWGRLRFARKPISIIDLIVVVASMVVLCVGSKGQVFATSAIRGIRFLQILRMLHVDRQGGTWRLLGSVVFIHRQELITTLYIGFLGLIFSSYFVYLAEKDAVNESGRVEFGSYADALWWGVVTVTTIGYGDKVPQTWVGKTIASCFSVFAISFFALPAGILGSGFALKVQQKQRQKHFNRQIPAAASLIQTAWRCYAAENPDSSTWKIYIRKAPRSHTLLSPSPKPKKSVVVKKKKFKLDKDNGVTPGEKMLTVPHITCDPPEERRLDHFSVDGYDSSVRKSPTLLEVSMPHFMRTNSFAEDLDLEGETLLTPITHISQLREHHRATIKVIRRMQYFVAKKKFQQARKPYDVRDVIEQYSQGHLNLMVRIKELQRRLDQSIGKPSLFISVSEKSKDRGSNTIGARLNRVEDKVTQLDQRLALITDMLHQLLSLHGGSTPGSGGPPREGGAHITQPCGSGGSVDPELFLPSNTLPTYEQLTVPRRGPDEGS

On to `COc1cc(CN(C)CC2CCCN(CCc3cccc(C(F)(F)F)c3)C2)ccc1O` (stereo not given), for which the result in test [1], in test [3] and in test [4] was inactive. In addition, the potentiation in test [2] is 43% (active).
Consider `Oc1c(Br)cc(Br)cc1C=NCc1ccc(F)cc1`, for which, in test [1], the activation was 153% (active). In addition, the result in test [2] and in test [4] was inactive. In test [3], the potentiation is 146% (active).
Regarding `Cc1cc(C(=O)NN)n[nH]1`, the result in test [1], in test [2], in test [3] and in test [4] was inactive.
`CC1C/C(=C/c2ccncc2)C(=O)/C(=C/c2ccncc2)C1` (stereo not given): the result in test [1], in test [2], in test [3] and in test [4] was inactive.
Take `c1ccc2c(OCCCCN3CCOCC3)cccc2c1`: the result in test [1], in test [2], in test [3] and in test [4] was inactive.
With `CN(CC(=O)NCCc1ccc(F)cc1)Cc1cccc(Cl)c1`, the outcome in test [1], in test [2], in test [3] and in test [4] was inactive.
In the case of `COc1cccc(OC)c1OCCOCCN1CCN(C)CC1`, the outcome in test [1], in test [2], in test [3] and in test [4] was inactive.
As for `COc1ccc(C)cc1-n1c(SCC(=O)Nc2cc(C)on2)nc2ccccc2c1=O`, the result in test [1], in test [2], in test [3] and in test [4] was inactive.
As for `Cc1noc(C)c1CSc1ncnc2sc(C)c(C)c12`, the outcome in test [1], in test [2], in test [3] and in test [4] was inactive.
Take `Oc1[nH]c2c(Cl)cc(Cl)cc2c1N=NC(=S)NCC1CCCO1` (stereo not given): the activation in test [1] is 346% (active). The potentiation in test [2] was 277% (active); in test [3] it was 454% (active). The outcome in test [4] was inactive.
On the same counts, the results for `O=C(NC(=S)Nc1cccc(Cl)c1N1CCCCC1)c1ccco1` are 156% (active), 148% (active), 178% (active) and “inactive”.
Consider `S=c1[nH]cnc2scc(-c3ccc(Cl)cc3)c12`, for which the activation in test [1] was 158% (active). For the same compound, the potentiation was 47% (active) in test [2] and 191% (active) in test [3]. For the same compound, the outcome in test [4] was inactive.
The corresponding values for `C/C(N)=C(/C#N)C(=O)CSc1nc2ccccc2c(=O)n1Cc1ccc(F)cc1` are 178% (active), 48.5% (active), 194% (active) and “inactive”.
Take `Cc1nc(NC(=S)NC(=O)c2cccs2)ccc1Br`: the activation in test [1] is 148% (active). Also, the potentiation in test [2] is 23.5% (active). For the same compound, the result in test [3] and in test [4] was inactive.
As for `Cc1ccc2nc(N3CCN(Cc4ccc(F)cc4)C3=O)c(C)cc2c1`, the result in test [1], in test [2], in test [3] and in test [4] was inactive.
With `Nc1nc(NCc2ccco2)nc(NC2CCCCC2)c1[N+](=O)[O-]`, the result in test [1], in test [2], in test [3] and in test [4] was inactive.
On to `Oc1c(Br)cc(Br)cc1C=Nc1ccc2c(c1)OCCO2`, for which the activation in test [1] was 159% (active). Further, the result in test [2], in test [3] and in test [4] was inactive.
Turning to `CCOc1ccccc1C1c2[nH]c3ccccc3c2C[C@H]2C(=O)N(C3CC3)CC(=O)N12` (stereo not given in full), the outcome in test [1], in test [2] and in test [3] was inactive. The current potentiation in test [4] was 22.3% (active).
`COn1c(SCc2ccc(C)cc2C)nc2ccccc2c1=O`: the outcome in test [1], in test [2], in test [3] and in test [4] was inactive.
For the compound `NC(=O)c1ccccc1NC(=O)N1CCOCC1`, the outcome in test [1], in test [2], in test [3] and in test [4] was inactive.
For `Oc1c(Br)cc(Br)cc1C=Nc1cccnc1`, the activation in test [1] is 146% (active). In test [2], the potentiation was 48% (active). Further, the result in test [3] and in test [4] was inactive.
With `CCCC(=O)n1nc(-c2ccccc2)nc1N`, the result in test [1], in test [2], in test [3] and in test [4] was inactive.
On to `CCc1ccc2[nH]c(C(=O)Nc3ccc(F)cc3Br)cc2c1`, for which the outcome in test [1], in test [2], in test [3] and in test [4] was inactive.
Regarding `COc1cc(OC)cc(C(=O)NC(=S)N(Cc2ccccc2)C(C)C)c1`, the activation in test [1] was 294% (active). The potentiation is 150% (active) in test [2] and 380% (active) in test [3]. Further, the result in test [4] was inactive.
On the same counts, the results for `Cc1sc2ncnc(SCC(=O)NC(=O)c3cccn3C)c2c1C` are 170% (active), 28.5% (active), 201% (active) and “inactive”.
For `O=C(NC(=S)Nc1nc(-c2ccccc2)cs1)c1ccco1`, the result in test [1], in test [3] and in test [4] was inactive. Further, the potentiation in test [2] is 48.5% (active).
As to `Cc1cccc(N=Cc2cc(Br)cc(Cl)c2O)c1`, in test [1], the activation was 188% (active). Besides, the potentiation in test [2] is 27% (active). For the same compound, the result in test [3] and in test [4] was inactive.
Turning to `Oc1[nH]c2ccc(Br)cc2c1N=NC(=S)Nc1ccc(F)cc1`, the result in test [1] and in test [4] was inactive. For the same compound, the potentiation was 43.5% (active) in test [2] and 160% (active) in test [3].
`Oc1c(N=Nc2ccccn2)ccc2ccccc12`: the activation in test [1] was 182% (active). Moreover, the values for the potentiation in test [2] and in test [3] were 91.5% (active) and 168% (active), respectively. In test [4], the result was inactive.
In the case of `O=C(Nc1nnc(-c2ccco2)o1)c1cccc(Cl)c1`, the result in test [1], in test [2], in test [3] and in test [4] was inactive.
